The values that follow come from ChEMBL document CHEMBL3588772, “Synthesis, anti-mycobacterial activity and DNA sequence-selectivity of a library of biaryl-motifs containing polyamides” (Bioorg Med Chem, 2015).

Values after ≈ are worked out from the molar mass of the structure shown.

This assay has as its system Mycobacterium tuberculosis. Briefly: Antimycobacterial activity against Mycobacterium bovis BCG after 7 days. Type of assay: functional. The conditions noted are these: variant bovis BCG, 168 h. Summed up: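 HT-SPOTi agar growth inhibition in 96-well format. Serially diluted DMSO solutions were mixed into Middlebrook 7H10 agar (kept at 55 °C) with 0.05% glycerol and 10% OADC. Controls were DMSO-only wells and isoniazid. Each well received 2×10³ CFU of culture (pre-grown rolling at 2 rpm or standing, 37 °C). Plates ran 7 days at 37 °C. MIC = lowest concentration with no visible growth.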

As for `Cc1nc(-c2ccsc2)sc1C(=O)Nc1cc(C(=O)Nc2cc(C(=O)NCCCN(C)C)n(C)c2)n(C)c1`, the MIC (usually the least concentration at which growth counts as inhibited) came to 125 µg/mL (≈ 226 µM).
Compound `CC(=O)Nc1ccc(-c2csc(C(=O)Nc3cc(C(=O)Nc4cc(C(=O)NCCCN(C)C)n(C)c4)n(C)c3)c2)cc1` had an MIC of 125 µg/mL (≈ 212 µM).
Take `CC(=O)Nc1ccc(-c2cc(C(=O)Nc3cc(C(=O)Nc4cc(C(=O)NCCCN(C)C)n(C)c4)n(C)c3)n(C)c2)cc1`: the MIC amounted to 125 µg/mL (≈ 213 µM).
Then `Cn1cc(NC(=O)c2cc(NC(=O)c3cc(NC=O)cn3C)cn2C)cc1C(=O)NCCC(=N)N` [STALLIMYCIN], with 1.95 µg/mL (≈ 4.05 µM).
Then `CO[C@H]1/C=C/O[C@@]2(C)Oc3c(C)c(O)c4c(O)c(c(/C=N/N5CCN(C)CC5)c(O)c4c3C2=O)NC(=O)/C(C)=C\C=C\[C@H](C)[C@H](O)[C@@H](C)[C@@H](O)[C@@H](C)[C@H](OC(C)=O)[C@@H]1C` [RIFAMPIN], with 0.05 µg/mL (≈ 0.0608 µM).
`CC(=O)Nc1ccc(-c2ccc(C(=O)Nc3cc(C(=O)Nc4cc(C(=O)NCCCN(C)C)n(C)c4)n(C)c3)o2)cc1` yielded an MIC of 125 µg/mL (≈ 218 µM). Against the preceding compound, the MIC is about 2500-fold higher.
As to `Cc1nc(-c2cnn(C)c2)sc1C(=O)Nc1cc(C(=O)Nc2cc(C(=O)NCCCN(C)C)n(C)c2)n(C)c1`, the MIC was 62.5 µg/mL (≈ 113 µM).
Take `NNC(=O)c1ccncc1` [ISONIAZID]: 0.05 µg/mL (≈ 0.365 µM) was the least that counted as inhibitory (MIC).
Regarding `CC(=O)Nc1cccc(-c2ccc(C(=O)Nc3cc(C(=O)Nc4cc(C(=O)NCCCN(C)C)n(C)c4)n(C)c3)o2)c1`, 125 µg/mL (≈ 218 µM) was the least that counted as inhibitory (MIC). This MIC lies about 2500-fold higher than the previous one.
